Series [1] addresses T1, Corticotropin-releasing factor receptor 1 (Homo sapiens, UniProt P34998).
T1 sequence (P34998 whole entry): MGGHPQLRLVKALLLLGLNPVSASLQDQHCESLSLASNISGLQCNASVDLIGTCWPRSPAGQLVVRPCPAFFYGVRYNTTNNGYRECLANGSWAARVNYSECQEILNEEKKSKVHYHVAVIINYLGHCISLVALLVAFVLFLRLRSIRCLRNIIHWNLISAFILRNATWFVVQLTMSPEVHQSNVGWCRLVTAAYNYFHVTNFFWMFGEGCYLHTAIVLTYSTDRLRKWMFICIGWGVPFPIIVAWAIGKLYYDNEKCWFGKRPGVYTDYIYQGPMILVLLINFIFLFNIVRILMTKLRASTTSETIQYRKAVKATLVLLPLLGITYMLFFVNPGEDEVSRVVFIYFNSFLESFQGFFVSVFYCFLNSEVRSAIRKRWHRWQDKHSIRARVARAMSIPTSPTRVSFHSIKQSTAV
The series can be described thus: Displacement of [125I]-CRF from human CRF1 receptor expressed in CHO cellular membrane fraction after 1.5 hrs by liquid scintillation counting method. The class given is cell-based.

Series [2] can be described thus: Cytotoxicity against human HepG2 cells assessed as rate of ATP content at 30 uM after 1 day by ATPLite-M assay relative to control. The format is cell-based. The conditions noted are these: read-out: Activity.
Series [3] in a line: Octanol-water partition co-efficient, log D of the compound at pH 7.4 by HPLC analysis. The class given is physicochemical.
For series [4], the target named is T2, Corticotropin-releasing factor receptor 2 (Homo sapiens) (UniProt Q13324).
T2 sequence (whole entry): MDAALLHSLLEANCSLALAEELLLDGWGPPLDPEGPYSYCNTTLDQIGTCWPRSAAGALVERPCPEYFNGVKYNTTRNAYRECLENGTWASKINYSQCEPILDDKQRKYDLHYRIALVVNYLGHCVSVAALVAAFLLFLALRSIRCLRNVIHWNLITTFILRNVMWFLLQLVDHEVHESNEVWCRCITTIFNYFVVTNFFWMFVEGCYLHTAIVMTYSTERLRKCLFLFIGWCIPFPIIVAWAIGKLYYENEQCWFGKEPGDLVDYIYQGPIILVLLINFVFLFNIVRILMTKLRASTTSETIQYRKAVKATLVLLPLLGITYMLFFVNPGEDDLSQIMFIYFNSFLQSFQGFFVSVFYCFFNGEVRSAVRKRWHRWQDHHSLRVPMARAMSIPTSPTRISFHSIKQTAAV
Put plainly: Binding affinity to human CRF2alpha receptor up to 10 uM.

Series [5] addresses T2, Corticotropin-releasing factor receptor 2 (Homo sapiens). The series can be described thus: Binding affinity to human CRF2beta receptor up to 10 uM.
The nature of series [6]: Solubility of the compound in pH 6.8 phosphate buffer with bile acid by HPLC analysis. The class given is physicochemical. Put shortly: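 DMSO stock of compound added to pH 6.8 phosphate buffer containing bile acid. After incubation, precipitate removed by filter-plate filtration; dissolved compound in filtrate quantified by HPLC.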
Series [7] relates to Mus musculus. The series can be described thus: Ex vivo inhibition of [125I]-CRF binding to CRF1 receptor in mouse frontal cortex at 60 mg/kg, po after 1 hr by gamma scintillation counting method. The format is functional. The gist of the method: (§1)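 Compound suspended in 0.5% methyl cellulose in water and dosed orally (10 mL/kg), 5 mice/group. Incubated with 100 pM ovine 125I-CRF at rt for 2 h, then GF/C filtration.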

In series [8] the test system is Mus musculus. Put plainly: Ex vivo inhibition of [125I]-CRF binding to CRF1 receptor in mouse olfactory bulb at 60 mg/kg, po after 1 hr by gamma scintillation counting method. The format is functional. The gist of the method:
as §1

The test system of series [9] is Mus musculus. The series can be described thus: Ex vivo inhibition of [125I]-CRF binding to CRF1 receptor in mouse pituitary gland at 60 mg/kg, po after 1 hr by gamma scintillation counting method. The class given is functional. Put shortly: as §1
Series [10] concerns Mus musculus. Put plainly: Suppression of stress-induced activation of hypothalamus-pituitary-adrenocortical axis in mouse assessed as reduction of plasma ATCH level at 60 mg/kg, po after 1 hr by immunoradiometric assay. The format is functional, organism-based. The gist of the method:
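Mice dosed orally with compound suspended in 0.5% methyl cellulose (10 mL/kg) 1 h before test. PBS given icv (5 µL/mouse); blood taken by decapitation 0.5 h later. Plasma separated by centrifugation at 4°C; ACTH measured by immunoradiometric assay. Mean ± SEM, n = 10, Dunnett's test vs vehicle.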

Series [11] relates to Mus musculus. The series can be described thus: Ex vivo inhibition of [125I]-CRF binding to CRF1 receptor in mouse frontal cortex at 20 mg/kg, po after 1 hr by gamma scintillation counting method. The class given is functional. Put shortly: as §1
For series [12], the system named is Mus musculus. Put plainly: Ex vivo inhibition of [125I]-CRF binding to CRF1 receptor in mouse olfactory bulb at 20 mg/kg, po after 1 hr by gamma scintillation counting method. The format is functional. The gist of the method:
as §1

Series [13] concerns Mus musculus. The series can be described thus: Ex vivo inhibition of [125I]-CRF binding to CRF1 receptor in mouse pituitary gland at 20 mg/kg, po after 1 hr by gamma scintillation counting method. The class given is functional. The gist of the method: as §1

In brackets after ≈: the same amount, converted by molar mass. Activity calls are given as the source filed them. No cut-off for these calls is given here.

On to `CCCN(CCC)c1cccc2nc(Nc3c(C)cc(C)cc3C)n(-c3ccccc3)c12`, for which the IC50 in [1] amounted to 2.2 µM. In addition, in [2], the viability at 24 h, 30 µM amounted to 32%. Also, the pH-dependent lipophilicity (logD) in [3] worked out at 6.31.
Regarding `CCCN(CCC)c1ccc(Cl)c2nc(Nc3c(C)cc(Cl)cc3OC)n(C)c12`, the result in series [4] and in [5] was inactive. Further, the concentration in solution in [6] (solubility) was 0.033 mg/mL (≈ 75.8 µM). Besides, the inhibition in vivo at 60 mg/kg with Mus musculus [7] is 86%; with Mus musculus [8] it was 83%; in the series on Mus musculus [9] it was 101%. Further, the result with Mus musculus [10] was Active.
As to `CCCN(CCC)c1c(Cl)ccc2nc(Nc3c(C)cc(Cl)cc3OC)n(C)c12`, the IC50 in [1] is above 10 µM. In addition, the viability at 24 h, 30 µM in series [2] is 86%.
As for `CCN(CC)c1ccc(Cl)c2nc(Nc3c(C)cc(Cl)cc3OC)n(C)c12`, in [2], the viability at 24 h, 30 µM was determined as 76%.
For `CCN(CC)c1ccc(OC)c2nc(Nc3c(C)cc(Cl)cc3OC)n(C)c12`, the IC50 in [1] amounted to 0.013 µM. Moreover, the viability at 24 h, 30 µM in series [2] was found to be 5%.
Consider `CCCN(CCC)c1cccc2nc(Nc3c(C)cccc3C)n(C)c12`, for which, in [1], the IC50 was determined as 0.14 µM. In addition, the viability at 24 h, 30 µM in series [2] was found to be 72%.
On the same counts, the results for `CCCN(CCC)c1ccc(C#N)c2nc(Nc3c(C)cc(Cl)cc3OC)n(C)c12` are 0.014 µM and 83%.
`CCCN(CCC)c1cccc2nc(Nc3c(C)cc(Cl)cc3C(C)C)n(C)c12`: the half-maximal inhibitory concentration (IC50) in [1] came out at 0.022 µM. The viability at 24 h, 30 µM in series [2] came out at 28%. Moreover, the logD in series [3] is 5.96.
For the compound `CCN(CC)c1cccc2nc(Nc3c(C)cc(Br)cc3OC)n(C)c12`, in series [1], the IC50 was determined as 0.013 µM. The viability at 24 h, 30 µM in [2] is 93%.
On the same counts, the results for `CCN(c1cccc2nc(Nc3c(C)cc(Br)cc3OC)n(C)c12)C(C)C` are 0.011 µM and 87%.
On the same counts, the results for `CCCCN(CCCC)c1cccc2nc(Nc3c(C)cc(Br)cc3OC)n(C)c12` are 0.014 µM and 90%.
In the same order, the values of `CCN(CC)c1ccc(C#N)c2nc(Nc3c(C)cc(Cl)cc3OC)n(C)c12` are 0.013 µM and 81%.
Take `CCCN(CCC)c1cccc2nc(Nc3c(C)cc(C)cc3C)n(C)c12`: the IC50 in series [1] came to 0.015 µM. For the same compound, in series [2], the viability at 24 h, 30 µM turned out to be 89%. In series [3], this compound registered a logD of 5.23.
As to `CCCN(CCC)c1cc(C)nc2c(-c3cnc(N(C)C)cc3C)c(C)nn12`, in [2], the viability at 24 h, 30 µM is 51%. The inhibition in vivo at 20 mg/kg in the series on Mus musculus [11] was determined as 96%; with Mus musculus [12], 95%; with Mus musculus [13], 98%.
As to `CCCN(CCC)c1c(Cl)cc(Cl)c2nc(Nc3c(C)cc(Cl)cc3OC)n(C)c12`, in series [1], the IC50 was found to be 0.17 µM. Further, the viability at 24 h, 30 µM in series [2] amounted to 72%.
In the same order, the values of `CCN(CC)c1ccc(C)c2nc(Nc3c(C)cc(Cl)cc3OC)n(C)c12` are 0.0076 µM and 72%.
In the same order, the values of `CCCN(CCC)c1cccc2nc(Nc3c(C)cc(C)cc3C)oc12` are 0.99 µM and 65%.
In the same order, the values of `CCN(CC)c1ccc(-c2ccccc2)c2nc(Nc3c(C)cc(Cl)cc3OC)n(C)c12` are above 10 µM and 92%.
With `CCCN(CCC)c1cccc2nc(Nc3c(C)cc(C)cc3C)n(C(C)C)c12`, the IC50 in series [1] was 0.097 µM. For the same compound, in series [2], the viability at 24 h, 30 µM came to 10%. For the same compound, in [3], the logD stood at 5.9.
Take `CCCN(CCC)c1cccc2nc(Nc3ccc(C)cc3C)n(C)c12`: in series [1], the IC50 is 0.084 µM. The viability at 24 h, 30 µM in series [2] turned out to be 79%.
`COCCN(CCOC)c1cccc2nc(Nc3c(C)cc(Br)cc3OC)n(C)c12`: the IC50 in series [1] amounted to 0.065 µM. Moreover, in series [2], the viability at 24 h, 30 µM turned out to be 92%.
In the same order, the values of `CCCN(CCC)c1cccc2nc(Nc3c(C)cc(C)cc3C)sc12` are 0.077 µM and 75%.
On the same counts, the results for `CCCN(CCC)c1cccc2nc(Nc3c(C)cc(C)cc3C)[nH]c12` are 2.5 µM and 41%.
In [1], `CCCN(CCC)c1cccc2nc(Nc3c(C)cc(Br)cc3OC)n(C)c12` came in with an IC50 of 0.012 µM. Also, the viability at 24 h, 30 µM in series [2] is 82%. The same compound had a logD in series [3] of 5.39.
`CCCN(CCC)c1cccc2nc(Nc3c(C)cc(Cl)cc3OC)n(C)c12` displayed an IC50 in [1] of 0.014 µM.
